# Measured values of several laboratories.
# Protocols differ between the studies behind these lines.
# SIRT6: NAD-dependent protein deacylase sirtuin-6 (SIRT6, Homo sapiens, UniProt Q8N6T7)
# CCR2: C-C chemokine receptor type 2 (CCR2, Homo sapiens, UniProt P41597)
# TEK: Angiopoietin-1 receptor (TEK, Homo sapiens, UniProt Q02763)
# CTSB: Cathepsin B (CTSB, Homo sapiens, UniProt P07858)
# FLT4: Vascular endothelial growth factor receptor 3 (FLT4, Homo sapiens, UniProt P35916)
# MAPK10: Mitogen-activated protein kinase 10 (MAPK10, Homo sapiens, UniProt P53779)
# ALK: ALK tyrosine kinase receptor (ALK, Homo sapiens, UniProt Q9UM73)
# PTPRC: Receptor-type tyrosine-protein phosphatase C (PTPRC, Homo sapiens, UniProt P08575)
SMILES,target,test,system,conditions,IC50 [nM]
C=CC(=O)Nc1ccc(N2CCC[C@@H](Nc3ncc(Cl)c(-c4c[nH]c5ccccc45)n3)C2)cc1C,"Cyclin-dependent kinase 2, with cyclin A (CDK2, Homo sapiens, UniProt P24941)","enzyme activity, inhibitor, FRET",,,1100
Nc1nonc1-n1cc(C(=O)N/N=C/c2ccccc2C(=O)O)nn1,SIRT6,"enzyme activity, inhibitor, fluorescence",,,59500
CN(Cc1ccc(NC(=O)C2=Cc3cc(-c4ccc(OCCCF)cc4)ccc3CCC2)cc1)C1CCOCC1,CCR2,"ligand displacement, radioligand",,cell membranes,118
CNC(=O)c1cc2c(Oc3ccc(NC(=O)C4(C(=O)Nc5ccc(F)cc5)CC4)cc3)ccnc2cc1OC,TEK,"enzyme activity, inhibitor, radiometric",,,32
CCn1c(-c2nc3ccc(C(=O)N4CCCC(N)C4)cc3n2C)cc2ccccc21 (stereo not drawn),"Sodium channel protein type 5 subunit alpha (SCN5A, Homo sapiens, UniProt Q14524)","ion current, inhibitor",,,31600
CC(C)(C)Nc1nc(N)c(C(=O)c2ccc(Cl)cc2)s1,"Cyclin-dependent kinase 2 (CDK2, Homo sapiens, UniProt P24941)","enzyme activity, inhibitor, mobility shift",,,4900
Cc1nc2ccc(Cl)cc2c(=O)n1NC1=NC(=O)CS1,CTSB,"enzyme activity, inhibitor",,,74500
CN(Cc1ccc(NC(=O)C2=Cc3cc(-c4ccc(OCCCCCCCF)cc4)ccc3CCC2)cc1)C1CCOCC1,CCR2,"calcium signal, antagonist",,,1.1
COc1cc(/C=N/n2c(C)nc3ccc(Br)cc3c2=O)ccc1OCc1ccc(Cl)cc1,CTSB,"enzyme activity, inhibitor",,,45800
NC(=O)c1ccc(C(=O)NOCc2ccc(Sc3cc(F)cc(F)c3)c(C(F)(F)F)c2)cc1,SIRT6,"enzyme activity, inhibitor, fluorescence",,,1300
COc1ccc2c(Oc3ccc4c(C(=O)Nc5ccccc5N)cccc4c3)ccnc2c1,FLT4,"enzyme activity, inhibitor",,,9
CSc1nc(C)c(-c2ccnc(N[C@H]3CC[C@H](NC(=O)c4ccccc4)CC3)c2)[nH]1,MAPK10,"enzyme activity, inhibitor, ELISA",,,1220
NC(=O)c1ccc[n+]([C@@H]2O[C@H](COP(=O)([O-])OP(=O)(O)OC[C@H]3O[C@@H](n4cnc5c(N)ncnc54)[C@H](O)[C@@H]3O)[C@@H](O)[C@H]2O)c1,"Poly [ADP-ribose] polymerase 2 (PARP2, Homo sapiens, UniProt Q9UGN5)","enzyme activity, inhibitor",,,50000
NC(=O)c1ccc(C(=O)NOCc2ccc(Sc3ccc(C(F)(F)F)cc3)c(C(F)(F)F)c2)cc1,SIRT6,"enzyme activity, inhibitor, fluorescence",,,1790
COc1ccc(-c2ccc3[nH]c4ncc(-c5cccc([N+](=O)[O-])c5)cc4c3c2)cc1,ALK,"enzyme activity, inhibitor, ELISA",,,9300
COC[C@]1(c2ccc(F)cc2F)C[C@H]1Oc1ccc(C#N)cc1-c1cc(C)[nH]n1 (racemic),ALK,"enzyme activity, inhibitor, TR-FRET",,,43
C=C(C)[C@H](CCC(C)(C)O)Cc1c(O)cc(OC)c2c1O[C@H](c1ccc(O)cc1O)CC2=O,"Fatty acid synthase (FASN, Gallus gallus, UniProt P12276)","enzyme activity, inhibitor, radiometric",,,98200
c1ccc(Nc2ccc3c(n2)[nH]c2ccccc23)cc1,ALK,"enzyme activity, inhibitor, ELISA",,,> 10000
CN(Cc1ccc(NC(=O)C2=Cc3cc(-c4ccc(OCCCCCO)cc4)ccc3CCC2)cc1)C1CCOCC1,CCR2,"calcium signal, antagonist",,,10
NC(=O)c1ccc(C(=O)NOCc2ccc(Sc3ccccc3)cc2)cc1,SIRT6,"enzyme activity, inhibitor, fluorescence",,,1780
CC(C)C[C@H](NC(=O)[C@H](CC(N)=O)NC(=O)[C@@H](N)CC(C)C)C(=O)NCC(=O)NCCCCNC(=O)c1ccc(-c2n[nH]c3ccccc23)cc1,MAPK10,"enzyme activity, inhibitor",,,157
NC(=O)c1ccc(C(=O)NOCc2ccc(Nc3ccccc3)cc2)cc1,SIRT6,"enzyme activity, inhibitor, fluorescence",,,2610
COC(=O)[C@@]1(c2ccc(F)cc2F)C[C@@H]1Oc1ccc(C#N)cc1-c1cc(C)[nH]n1 (racemic),ALK,"enzyme activity, inhibitor, TR-FRET",,,41
NC(=O)c1ccc(C(=O)NOCc2ccc(Sc3cc(Cl)cc(Cl)c3)c(C(F)(F)F)c2)cc1,SIRT6,"enzyme activity, inhibitor, fluorescence",,,1240
COc1ccc(-c2ccc3[nH]c4ncc(C=Cc5ccccc5)cc4c3c2)cc1,ALK,"enzyme activity, inhibitor, ELISA",,,1200
NC(=O)c1ccc(C(=O)NOCc2ccc(Sc3ccccc3Cl)c(C(F)(F)F)c2)cc1,SIRT6,"enzyme activity, inhibitor, fluorescence",,,3820
O=C(Oc1cc(O)cc2c1C[C@@H](OC(=O)c1cc(O)c(O)c(O)c1)[C@@H](c1cc(O)c(O)c(O)c1)O2)c1cc(O)c(O)c(O)c1,PTPRC,"enzyme activity, inhibitor, fluorescence",,,500
Cc1cnc(-c2ccc(-c3ccc(NC(=O)Nc4c(F)cc(F)cc4F)cc3F)c3c2C(=O)NC3)[nH]1,TEK,"enzyme activity, inhibitor",,,6.5
Nc1nonc1-n1cc(C(=O)N/N=C/c2ccc(C(F)(F)F)cc2[N+](=O)[O-])nn1,SIRT6,"enzyme activity, inhibitor, fluorescence",,,6200
CCN(CC)C(=S)SSC(=S)N(CC)CC,PTPRC,"enzyme activity, inhibitor, fluorescence",,,> 500000
Cc1cc(-c2ccccc2)n[nH]1,ALK,"enzyme activity, inhibitor, TR-FRET",,,> 300000
O=C(Nc1ccn(Cc2ccc(O)cc2C(F)(F)F)n1)c1c(F)cccc1F,"Transient receptor potential cation channel subfamily V member 4 (Trpv4, Rattus norvegicus, UniProt Q9ERZ8)",ion current,,,> 10000
COc1cccc(CONC(=O)c2ccc(C(N)=O)cc2)c1,SIRT6,"enzyme activity, inhibitor, fluorescence",,,6490
CN1C(=O)c2c(nn(Cc3ccc(-c4cccc(F)n4)cc3)c2Nc2ccccc2)N2C1=N[C@@H]1CCC[C@@H]12,"Dual specificity calcium/calmodulin-dependent 3',5'-cyclic nucleotide phosphodiesterase 1A (PDE1A, Homo sapiens, UniProt P54750)","enzyme activity, inhibitor, radiometric",,,0.031
Cc1cc(-c2cc(C#N)ccc2O[C@@H]2C[C@]2(CO)c2ccc(F)cc2F)n[nH]1 (racemic),ALK,"enzyme activity, inhibitor, TR-FRET",,,34
CN(C)CCC=C1c2ccccc2CCc2ccccc21,"Multidrug and toxin extrusion protein 1 (SLC47A1, Homo sapiens, UniProt Q96FL8)","transporter uptake, inhibitor, radiometric",HEK293,5 min,29600
Cc1ccc(C(=O)Nc2ccc(Oc3cc4cnn(C)c4cc3-c3cn[nH]c3)c(F)c2)c(=O)n1-c1ccc(F)cc1,FLT4,"enzyme activity in cells, inhibitor",,,> 316
NC(=O)c1ccc(C(=O)NOCc2ccc(Sc3ccc(N)cc3)c(C(F)(F)F)c2)cc1,SIRT6,"enzyme activity, inhibitor, fluorescence",,,1800
COc1cccc(-c2cc(C)[nH]n2)c1,ALK,"enzyme activity, inhibitor, TR-FRET",,,170000
